“And” between values parts separate entries of the source, which are not always exact repeats. Equal values may be shown once.
System: HEK-293T
Assay: Multiplex assay against HEK293T
Format: toxicity, cell-based
Conditions: human, number of replicates 2
Method in brief: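 Four dyes were applied at seeding to live cells: Hoechst33342, BioTracker Green Microtubule Cytoskeleton Dye, MitoTracker Red and Annexin V Alexa Fluor 680. Imaging after compound addition used a CQ1 microscope at 37°C and 5% CO2. CellPathfinder machine-learning gating then sorted cells into Hoechst high-intensity objects or normal cells, normal cells into healthy, pyknosed or fragmented nuclei, and pyknosed cells into mitotic or apoptotic, with tubulin, mitochondrial-mass and membrane-permeability phenotypes given as per cents of healthy-nucleus cells.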

[1] = 12 h, 1 µM, compound concentration 1 uM
[2] = 12 h, 10 µM, compound concentration 10 uM
[3] = 24 h, 1 µM, compound concentration 1 uM
[4] = 24 h, 10 µM, compound concentration 10 uM
[5] = 48 h, 1 µM, compound concentration 1 uM
[6] = 48 h, 10 µM, compound concentration 10 uM

CCc1cnn2c(NCc3ccc[n+]([O-])c3)cc(N3CCCCC3CCO)nc12 (configuration not stated)
Population Apoptotic (%) [1]: 70% and 62% | Population Fragmented Nuclei (%) [1]: 3% and 2% | Population Healthy Nuclei (%) [1]: 83% and 90% | Population Hoechst High Intensity Objects (%) [1]: 9% and 7% | Population Membrane Permeable-Phenotype (%) [1]: 0% and 1% | Population Mitochondria Different-Phenotype (%) [1]: 47% and 51% | Population Mitotic Cells (%) [1]: 29% and 37% | Population Normal (%) [1]: 90% and 92% | Population Pyknosed Nuclei (%) [1]: 12% and 7% | Population Tubulin-Different-Phenotype (%) [1]: 70% and 75% | Total Cell Count [1]: 349 and 339 | Population Apoptotic (%) [2]: 52% and 86% | Population Fragmented Nuclei (%) [2]: 3% | Population Healthy Nuclei (%) [2]: 89% and 90% | Population Hoechst High Intensity Objects (%) [2]: 13% | Population Membrane Permeable-Phenotype (%) [2]: 2% and 1% | Population Mitochondria Different-Phenotype (%) [2]: 59% and 57% | Population Normal (%) [2]: 86% | Population Pyknosed Nuclei (%) [2]: 7% and 6% | Population Tubulin-Different-Phenotype (%) [2]: 86% | Total Cell Count [2]: 345 and 378 | Population Apoptotic (%) [3]: 74% and 68% | Population Fragmented Nuclei (%) [3]: 3% and 2% | Population Healthy Nuclei (%) [3]: 86% | Population Hoechst High Intensity Objects (%) [3]: 10% and 11% | Population Membrane Permeable-Phenotype (%) [3]: 1% and 0% | Population Mitochondria Different-Phenotype (%) [3]: 60% and 52% | Population Mitotic Cells (%) [3]: 25% and 31% | Population Normal (%) [3]: 89% and 88% | Population Pyknosed Nuclei (%) [3]: 10% and 11% | Population Tubulin-Different-Phenotype (%) [3]: 70% and 67% | Total Cell Count [3]: 295 and 327 | Population Apoptotic (%) [4]: 47% and 79% | Population Fragmented Nuclei (%) [4]: 4% and 3% | Population Healthy Nuclei (%) [4]: 88% | Population Hoechst High Intensity Objects (%) [4]: 18% and 17% | Population Membrane Permeable-Phenotype (%) [4]: 0% | Population Mitochondria Different-Phenotype (%) [4]: 70% and 67% | Population Mitotic Cells (%) [4]: 52% and 20% | Population Normal (%) [4]: 81% and 82% | Population Pyknosed Nuclei (%) [4]: 6% and 8% | Population Tubulin-Different-Phenotype (%) [4]: 83% and 85% | Total Cell Count [4]: 300 and 355 | Population Apoptotic (%) [5]: 68% and 80% | Population Fragmented Nuclei (%) [5]: 4% and 3% | Population Healthy Nuclei (%) [5]: 85% and 80% | Population Hoechst High Intensity Objects (%) [5]: 11% and 13% | Population Membrane Permeable-Phenotype (%) [5]: 0% | Population Mitochondria Different-Phenotype (%) [5]: 71% and 75% | Population Mitotic Cells (%) [5]: 32% and 19% | Population Normal (%) [5]: 88% and 86% | Population Pyknosed Nuclei (%) [5]: 10% and 16% | Population Tubulin-Different-Phenotype (%) [5]: 74% and 67% | Total Cell Count [5]: 268 and 257 | Population Apoptotic (%) [6]: 43% and 68% | Population Fragmented Nuclei (%) [6]: 1% and 5% | Population Healthy Nuclei (%) [6]: 91% and 87% | Population Hoechst High Intensity Objects (%) [6]: 19% and 20% | Population Membrane Permeable-Phenotype (%) [6]: 1% and 0% | Population Mitochondria Different-Phenotype (%) [6]: 74% and 73% | Population Mitotic Cells (%) [6]: 56% and 31% | Population Normal (%) [6]: 80% and 79% | Population Pyknosed Nuclei (%) [6]: 6% and 7% | Population Tubulin-Different-Phenotype (%) [6]: 83% | Total Cell Count [6]: 292 and 309

CN1CCCN(C(=O)c2cccc(-c3ccc(/C=C4/C(=O)Nc5ccc(Cl)cc54)o3)c2)CC1
Population Apoptotic (%) [1]: 58% and 72% | Population Fragmented Nuclei (%) [1]: 4% | Population Healthy Nuclei (%) [1]: 88% and 86% | Population Hoechst High Intensity Objects (%) [1]: 6% | Population Membrane Permeable-Phenotype (%) [1]: 3% and 2% | Population Mitochondria Different-Phenotype (%) [1]: 8% and 12% | Population Mitotic Cells (%) [1]: 41% and 27% | Population Normal (%) [1]: 93% | Population Pyknosed Nuclei (%) [1]: 6% and 9% | Population Tubulin-Different-Phenotype (%) [1]: 60% and 45% | Total Cell Count [1]: 923 and 535 | Population Apoptotic (%) [2]: 67% and 62% | Population Fragmented Nuclei (%) [2]: 2% and 1% | Population Healthy Nuclei (%) [2]: 86% and 92% | Population Hoechst High Intensity Objects (%) [2]: 5% and 6% | Population Membrane Permeable-Phenotype (%) [2]: 7% and 4% | Population Mitochondria Different-Phenotype (%) [2]: 38% and 32% | Population Mitotic Cells (%) [2]: 32% and 37% | Population Normal (%) [2]: 94% and 93% | Population Pyknosed Nuclei (%) [2]: 11% and 6% | Population Tubulin-Different-Phenotype (%) [2]: 94% and 96% | Total Cell Count [2]: 365 and 416 | Population Apoptotic (%) [3]: 57% and 72% | Population Fragmented Nuclei (%) [3]: 7% and 6% | Population Healthy Nuclei (%) [3]: 86% and 85% | Population Hoechst High Intensity Objects (%) [3]: 9% | Population Membrane Permeable-Phenotype (%) [3]: 2% and 1% | Population Mitochondria Different-Phenotype (%) [3]: 1% and 3% | Population Mitotic Cells (%) [3]: 42% and 27% | Population Normal (%) [3]: 90% | Population Pyknosed Nuclei (%) [3]: 6% and 8% | Population Tubulin-Different-Phenotype (%) [3]: 18% and 20% | Total Cell Count [3]: 1009 and 610 | Population Apoptotic (%) [4]: 64% and 56% | Population Fragmented Nuclei (%) [4]: 4% and 2% | Population Healthy Nuclei (%) [4]: 79% and 90% | Population Hoechst High Intensity Objects (%) [4]: 2% and 4% | Population Membrane Permeable-Phenotype (%) [4]: 7% and 8% | Population Mitochondria Different-Phenotype (%) [4]: 34% and 29% | Population Mitotic Cells (%) [4]: 35% and 43% | Population Normal (%) [4]: 97% and 95% | Population Pyknosed Nuclei (%) [4]: 16% and 7% | Population Tubulin-Different-Phenotype (%) [4]: 84% and 87% | Total Cell Count [4]: 402 and 421 | Population Apoptotic (%) [5]: 43% and 64% | Population Fragmented Nuclei (%) [5]: 16% and 12% | Population Healthy Nuclei (%) [5]: 81% and 84% | Population Hoechst High Intensity Objects (%) [5]: 6% and 5% | Population Membrane Permeable-Phenotype (%) [5]: 0% | Population Mitochondria Different-Phenotype (%) [5]: 1% and 4% | Population Mitotic Cells (%) [5]: 56% and 35% | Population Normal (%) [5]: 93% and 94% | Population Pyknosed Nuclei (%) [5]: 2% | Population Tubulin-Different-Phenotype (%) [5]: 14% and 15% | Total Cell Count [5]: 1019 and 606 | Population Apoptotic (%) [6]: 60% and 55% | Population Fragmented Nuclei (%) [6]: 6% | Population Healthy Nuclei (%) [6]: 46% and 55% | Population Hoechst High Intensity Objects (%) [6]: 7% and 3% | Population Membrane Permeable-Phenotype (%) [6]: 3% and 2% | Population Mitochondria Different-Phenotype (%) [6]: 50% and 38% | Population Mitotic Cells (%) [6]: 39% and 44% | Population Normal (%) [6]: 92% and 96% | Population Pyknosed Nuclei (%) [6]: 47% and 38% | Population Tubulin-Different-Phenotype (%) [6]: 77% and 76% | Total Cell Count [6]: 403 and 446

CCN1CCN(Cc2ccc(C(=O)Nc3ccc(C)c(Oc4ccc5c(c4)CC(=O)N5)c3)cc2C(F)(F)F)CC1.Cl.Cl
Population Apoptotic (%) [1]: 43% and 61% | Population Fragmented Nuclei (%) [1]: 3% and 7% | Population Healthy Nuclei (%) [1]: 83% and 79% | Population Hoechst High Intensity Objects (%) [1]: 6% and 8% | Population Membrane Permeable-Phenotype (%) [1]: 2% | Population Mitochondria Different-Phenotype (%) [1]: 24% and 20% | Population Mitotic Cells (%) [1]: 56% and 38% | Population Normal (%) [1]: 93% and 91% | Population Pyknosed Nuclei (%) [1]: 12% and 13% | Population Tubulin-Different-Phenotype (%) [1]: 64% and 61% | Total Cell Count [1]: 609 and 592 | Population Apoptotic (%) [2]: 68% and 69% | Population Fragmented Nuclei (%) [2]: 6% and 5% | Population Healthy Nuclei (%) [2]: 80% and 81% | Population Hoechst High Intensity Objects (%) [2]: 12% and 10% | Population Membrane Permeable-Phenotype (%) [2]: 6% and 2% | Population Mitochondria Different-Phenotype (%) [2]: 30% and 42% | Population Mitotic Cells (%) [2]: 31% and 30% | Population Normal (%) [2]: 87% and 89% | Population Pyknosed Nuclei (%) [2]: 13% and 12% | Population Tubulin-Different-Phenotype (%) [2]: 96% and 95% | Total Cell Count [2]: 598 and 606 | Population Apoptotic (%) [3]: 40% and 52% | Population Fragmented Nuclei (%) [3]: 4% and 3% | Population Healthy Nuclei (%) [3]: 88% and 89% | Population Hoechst High Intensity Objects (%) [3]: 7% and 8% | Population Membrane Permeable-Phenotype (%) [3]: 2% | Population Mitochondria Different-Phenotype (%) [3]: 9% | Population Mitotic Cells (%) [3]: 59% and 47% | Population Normal (%) [3]: 92% and 91% | Population Pyknosed Nuclei (%) [3]: 7% and 6% | Population Tubulin-Different-Phenotype (%) [3]: 45% and 47% | Total Cell Count [3]: 907 and 801 | Population Apoptotic (%) [4]: 58% and 78% | Population Fragmented Nuclei (%) [4]: 7% and 5% | Population Healthy Nuclei (%) [4]: 78% and 81% | Population Hoechst High Intensity Objects (%) [4]: 15% | Population Membrane Permeable-Phenotype (%) [4]: 4% and 2% | Population Mitochondria Different-Phenotype (%) [4]: 40% and 44% | Population Mitotic Cells (%) [4]: 41% and 21% | Population Normal (%) [4]: 84% | Population Pyknosed Nuclei (%) [4]: 14% and 12% | Population Tubulin-Different-Phenotype (%) [4]: 97% and 95% | Total Cell Count [4]: 517 and 556 | Population Apoptotic (%) [5]: 12% and 23% | Population Fragmented Nuclei (%) [5]: 10% and 6% | Population Healthy Nuclei (%) [5]: 85% and 87% | Population Hoechst High Intensity Objects (%) [5]: 9% and 8% | Population Membrane Permeable-Phenotype (%) [5]: 5% and 3% | Population Mitochondria Different-Phenotype (%) [5]: 0% and 1% | Population Mitotic Cells (%) [5]: 87% and 76% | Population Normal (%) [5]: 90% and 91% | Population Pyknosed Nuclei (%) [5]: 4% and 5% | Population Tubulin-Different-Phenotype (%) [5]: 22% and 28% | Total Cell Count [5]: 2293 and 1602 | Population Apoptotic (%) [6]: 75% | Population Fragmented Nuclei (%) [6]: 10% and 14% | Population Healthy Nuclei (%) [6]: 76% and 73% | Population Hoechst High Intensity Objects (%) [6]: 14% and 17% | Population Membrane Permeable-Phenotype (%) [6]: 13% and 5% | Population Mitochondria Different-Phenotype (%) [6]: 12% and 13% | Population Mitotic Cells (%) [6]: 25% | Population Normal (%) [6]: 85% and 82% | Population Pyknosed Nuclei (%) [6]: 12% | Population Tubulin-Different-Phenotype (%) [6]: 94% and 93% | Total Cell Count [6]: 709 and 749
